Source: ChEMBL document CHEMBL4002602, “Design, Synthesis of Novel, Potent, Selective, Orally Bioavailable Adenosine A2A Receptor Antagonists and Their Biological Evaluation” (J Med Chem, 2017)
Blank lines part the entries; values can stand above or below the molecule they belong to. The source made the active and inactive calls. The calls are words filed in the database; no cut-off is given here.

Assays:
[1] = Ratio of AUC (0 to t) in Wistar rat brain to AUC (0 to t) in Wistar rat plasma at 10 mg/kg administered through oral gavage by LC/MS/MS analysis; format: ADME, organism-based; conditions: brain and plasma, read-out: Ratio AUC
Method in brief: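 Male Wistar rats (230 ± 15 g), fasted overnight, water ad libitum; single oral dose of 10 mg/kg as suspension in 1% Tween 80/0.5% NaCMC, n=4. Blood and brain collected by discrete sampling at 0.5, 2, 4 and 8 h post dose. Brain washed in PBS and homogenised, plasma and homogenate precipitated with acetonitrile plus internal standard, LC/MS/MS; AUC0-t from non-compartmental analysis.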

[2] = system: Rattus norvegicus; experiment: Neuroprotective activity in po dosed 6-OHDA-lesioned Wistar rat model of parkinson disease assessed as increase in L-DOPA induced contralateral rotations pretreated for 30 mins followed by benserazide addition and subsequent L-DOPA stimulation for 30 mins measured at 60 mins post dose; format: functional, organism-based
Method in brief: (§1)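 Male Wistar rats (295–305 g) anesthetized with ketamine/xylazine and given desipramine 10 mg/kg i.p. 30 min before 6-OHDA lesioning. At two weeks, rats were screened with apomorphine 0.05 mg/kg i.p. and kept only if they made ≥100 rotations in 1 h. Compound (30 or 100 mg/kg p.o., in 1% Tween 80/0.5% MC) was given 30 min before benserazide. L-DOPA 4 mg/kg i.p. followed 30 min later. Contralateral rotations counted over 2 h; one-way ANOVA with Dunnett's test.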

[3] = system: Rattus norvegicus; experiment: Neuroprotective activity in 6-OHDA-lesioned Wistar rat model of parkinson disease assessed as increase in L-DOPA induced contralateral rotations at 100 mg/kg, po pretreated for 30 mins followed by benserazide addition and subsequent L-DOPA stimulation for 30 mins measured up to 2 hrs; format: functional, organism-based; method in brief: as §1
[4] = molecular target: Voltage-gated inwardly rectifying potassium channel KCNH2 (Homo sapiens, UniProt Q12809); experiment: Inhibition of [3H]-astemizole binding to human ERG at 10 uM after 2 hrs by liquid scintillation counting method relative to control; conditions: 2 h, 10 µM
[5] = molecular target: T1, Adenosine receptor A1 (Homo sapiens, UniProt P30542); experiment: Antagonist activity at human adenosine A1 receptor expressed in HEK293 cell membranes assessed as decrease in CPA/forskolin-induced cAMP level pretreated for 15 mins followed by agonist addition for 15 mins and subsequent forskolin stimulation measured after 30 mins; format: functional, cell-based
T1 sequence (P30542 whole entry): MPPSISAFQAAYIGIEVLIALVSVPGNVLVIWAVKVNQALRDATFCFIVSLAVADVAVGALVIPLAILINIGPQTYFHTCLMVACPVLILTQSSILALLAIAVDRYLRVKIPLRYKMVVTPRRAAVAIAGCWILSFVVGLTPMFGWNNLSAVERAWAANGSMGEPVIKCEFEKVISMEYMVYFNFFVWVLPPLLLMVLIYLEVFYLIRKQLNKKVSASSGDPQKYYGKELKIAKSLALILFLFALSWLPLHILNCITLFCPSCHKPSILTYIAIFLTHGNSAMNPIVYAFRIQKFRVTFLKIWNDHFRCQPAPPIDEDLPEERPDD
Method in brief: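 HTRF cAMP assay in overnight-seeded HEK cells expressing human A1, A2A or A2B, pretreated with ADA 1 U/ml for 90 min at 37 °C. Cells were given compound at increasing concentrations for 15 min, then agonist at room temperature in incomplete DMEM with ADA: CPA 1 nM, 15 min (A1); CGS-21680 10 nM, 30 min (A2A); NECA 70 nM, 15 min (A2B). Rolipram 20 μM for A1 and A2A; forskolin 30 min for A1 only. 12 concentrations, triplicates; IC50/Ki by curve fitting.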

Chain of Voltage-gated inwardly rectifying potassium channel KCNH2 (Q12809 whole entry): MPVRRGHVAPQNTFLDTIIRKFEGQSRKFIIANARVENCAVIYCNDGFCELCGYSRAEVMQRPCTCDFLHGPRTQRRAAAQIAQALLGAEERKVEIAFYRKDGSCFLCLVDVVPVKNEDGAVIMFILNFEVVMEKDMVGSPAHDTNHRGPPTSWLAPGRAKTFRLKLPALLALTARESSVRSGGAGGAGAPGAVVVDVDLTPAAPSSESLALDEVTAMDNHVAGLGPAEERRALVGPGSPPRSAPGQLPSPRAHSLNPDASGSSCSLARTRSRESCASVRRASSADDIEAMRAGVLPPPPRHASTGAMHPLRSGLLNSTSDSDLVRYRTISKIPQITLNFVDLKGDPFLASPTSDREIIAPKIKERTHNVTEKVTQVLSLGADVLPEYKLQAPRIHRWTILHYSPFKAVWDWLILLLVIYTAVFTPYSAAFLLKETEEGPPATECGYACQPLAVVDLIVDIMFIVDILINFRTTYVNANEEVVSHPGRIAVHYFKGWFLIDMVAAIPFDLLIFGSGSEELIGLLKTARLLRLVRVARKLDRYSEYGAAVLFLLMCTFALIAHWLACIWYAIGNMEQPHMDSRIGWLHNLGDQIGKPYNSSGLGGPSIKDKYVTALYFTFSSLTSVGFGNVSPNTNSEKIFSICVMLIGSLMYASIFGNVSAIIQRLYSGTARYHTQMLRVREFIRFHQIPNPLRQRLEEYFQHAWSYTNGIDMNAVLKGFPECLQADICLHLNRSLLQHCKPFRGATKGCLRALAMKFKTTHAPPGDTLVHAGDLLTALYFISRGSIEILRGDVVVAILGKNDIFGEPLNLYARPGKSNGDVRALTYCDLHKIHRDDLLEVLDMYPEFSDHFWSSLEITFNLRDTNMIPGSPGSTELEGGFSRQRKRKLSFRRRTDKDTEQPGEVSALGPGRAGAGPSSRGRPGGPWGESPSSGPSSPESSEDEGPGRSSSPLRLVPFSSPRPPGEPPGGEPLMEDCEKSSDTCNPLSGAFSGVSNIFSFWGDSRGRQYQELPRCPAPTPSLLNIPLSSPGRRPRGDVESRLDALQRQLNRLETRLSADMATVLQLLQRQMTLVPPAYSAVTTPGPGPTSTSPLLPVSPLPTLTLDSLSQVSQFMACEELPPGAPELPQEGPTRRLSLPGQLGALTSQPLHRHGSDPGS

Kp [1]: 0.25
Structure (SMILES): CCN(CC)C1CCC(C)(C(=O)Nc2nc3c(OC)ccc(N4CCOCC4)c3s2)CC1 (stereo not given)
Activity [2]: Dose-dependent effect | Activity [3]: Active

Structure (SMILES): COc1ccc(N2CCOCC2)c2sc(NC(=O)C3(C)CCC(C)(O)CC3)nc12 (stereo not given)
inhibition (INH) [4]: Not Active

Ki [5]: 2000 nM
Structure (SMILES): COc1ccc(N2CCOCC2)c2sc(NC(=O)C(C)(C)Oc3ccc(F)cc3)nc12
